Assay outcomes: PubChem BioAssay, The Scripps Research Institute Molecular Screening Center
In the library only some 3.1% were active in any assay of this set; here they are far more common.
RBBP9 inhibitor – human RBBP9 inhibitors, primary screen, biochemical, fluorescence polarization, FP-Rh probe, HTS; Serine hydrolase RBBP9 (Homo sapiens), O75884; recombinant RBBP9; inhibition, % at 7.94 µM; 220,000 tested, 0.2% active; AID 1515, 2009;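 active = inhibition above the campaign mean of all tested compounds plus 3 SD, cut at about 14% in these data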
Target sequence (O75884 whole entry, looked up): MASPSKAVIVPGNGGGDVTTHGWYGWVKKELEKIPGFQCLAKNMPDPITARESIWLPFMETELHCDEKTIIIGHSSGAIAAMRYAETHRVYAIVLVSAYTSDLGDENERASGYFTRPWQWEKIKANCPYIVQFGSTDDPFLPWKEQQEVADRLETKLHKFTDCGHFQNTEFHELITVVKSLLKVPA
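Measured by: FP readout at 525/598 nm; material: recombinant human RBBP9; also added: Serine-hydrolase probe FP-Rh, 375 nM pre-mixing; medium: Tris buffer pH 8.0, NaCl, Pluronic; replication: one well per compound; doses: one concentration, 7.94 µM nominal, 0.794% DMSO; timing: preincubation 30 min plus labeling 45 min at 25 °C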
UHRF1 MBD2 ctr – UHRF1 methylated DNA binding inhibitors, primary screen, counter-screen for MBD2 inhibitor project, biochemical, TR-FRET, human UHRF1, single concentration. E3 ubiquitin-protein ligase UHRF1 (Homo sapiens), Q96T88. UHRF1 binding to methylated oligo. inhibition, % at 4.4 µM. 370,000 tested, 0.75% active; in the data active = inhibition above about 21%;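 also: UHRF1 SRA domain binding a hemimethylated CpG hairpin DNA probe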
LEDGF integ inh – blockers of LEDGF/p75-dependent integrase strand transfer – biochemical, TR-FRET, high throughput, primary screen; HIV-1 integrase (with human LEDGF/p75); TR-FRET IN-LEDGF/p75 DNA integration, Eu/Cy5; inhibition, % at 3.7 µM; 370,000 tested, 0.64% active; AID 743269, 2014;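 active = inhibition above the screen-wide mean plus 3 SD, cut at about 13% in these data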;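 also: signal is the Cy5 over europium emission ratio at 671 and 618 nm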
PRMT1 FP inh – PRMT1 methyltransferase inhibitors, primary screen, biochemical, fluorescence polarization | AID 652257, 2013 | recombinant PRMT1, activity-based probe fluorescence polarization | inhibition, % at 2.79 µM | 370,000 tested, 1.3% active | Protein arginine N-methyltransferase 1 (Homo sapiens), Q99873;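 active = inhibition above about 21% made by adding two undisclosed values, limit read from the data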
Target sequence (Q99873 whole entry, looked up): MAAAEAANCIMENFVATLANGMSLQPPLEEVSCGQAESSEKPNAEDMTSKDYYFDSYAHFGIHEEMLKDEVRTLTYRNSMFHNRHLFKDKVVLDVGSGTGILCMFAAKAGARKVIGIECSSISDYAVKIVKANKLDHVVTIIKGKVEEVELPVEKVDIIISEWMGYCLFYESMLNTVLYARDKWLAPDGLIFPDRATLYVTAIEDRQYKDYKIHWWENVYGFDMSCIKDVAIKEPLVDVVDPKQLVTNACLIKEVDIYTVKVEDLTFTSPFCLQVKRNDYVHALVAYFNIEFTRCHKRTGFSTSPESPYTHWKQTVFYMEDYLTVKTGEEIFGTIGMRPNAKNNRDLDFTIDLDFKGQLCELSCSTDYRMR
MBD2 DNA inh – inhibitors of MBD2 binding to methylated DNA, primary screen, biochemical, TR-FRET, DNA-binding domain, human | Methyl-CpG-binding domain protein 2 (Homo sapiens), Q9UBB5 | MBD2 binding to methylated oligonucleotide | inhibition, % at 4.4 µM | 370,000 tested, 0.31% active | AID 686964, 2013; in the data active = inhibition above about 13%
ABHD5 PLIN5 PPI – ABHD5-PLIN5 interaction inhibitors, primary screen, cell lysate, split luciferase complementation, luminescence | Perilipin-5 (Homo sapiens) + 1-acylglycerol-3-phosphate O-acyltransferase ABHD5 (Homo … | inhibition, % at 4 µM | Split G. princeps luciferase complementation, 4 h | 360,000 tested, 0.78% active;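 active = inhibition above the mean inhibition across every tested compound plus 3 SD, cut at about 22% in these data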
PRMT1 inh conf – PRMT1 methyltransferase inhibitors, confirmation, biochemical, fluorescence polarization, triplicate. shares compounds with PRMT1 FP inh. recombinant His-PRMT1, activity-based probe fluorescence polarization. inhibition, % at 2.79 µM. 3,300 tested, 42% active;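 active = mean inhibition across replicates above the hit cutoff derived for the earlier primary screen, cut at about 22% in these data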
Hits are given with their value; i = inactive; nt = not tested or not shown.

SMILES | RBBP9 inhibitor | UHRF1 MBD2 ctr | LEDGF integ inh | PRMT1 FP inh | MBD2 DNA inh | ABHD5 PLIN5 PPI | PRMT1 inh conf
Cc1ccc(/C=C2\CC(C)CC3=C2NC(=S)NC3c2ccc(C)cc2)cc1 (stereo not drawn) | i | i | i | 38.0 | i | i | 30.2
COc1ccc(C2CC(=O)N3CN(c4ccccc4F)CSC3=C2C#N)cc1OC (stereo not drawn) | i | i | i | i | i | i | nt
O=C(NC(Cc1c[nH]c2ccccc12)C(=O)OCC(=O)c1cccc2ccccc12)c1cccs1 (stereo not drawn) | i | i | i | 50 | i | i | i
Nc1ccn([C@@H]2O[C@H](C(=O)N[C@H](Cc3ccccc3)C(=O)NCC(F)(F)F)[C@@H](O)[C@H]2O)c(=O)n1 | nt | i | i | i | i | nt | nt
COc1ccc(OC)c(S(=O)(=O)n2c(CN3CCOCC3)nc3ccccc32)c1 | nt | i | i | i | i | nt | nt
S=c1[nH]nc(-c2cc(-c3ccccc3)n[nH]2)n1/N=C/c1cccs1 | i | i | i | 28 | i | i | 31
Cc1ccc(-c2cc(-c3ccccc3)c(C#N)c(N)n2)o1 | i | i | i | 30.3 | i | i | 66.2
N#CC1CCN(c2nc(-c3ccc(Br)cc3)cs2)CC1 | nt | i | i | i | i | nt | nt
Cc1ccccc1CN1[C@@H](C)[C@H](c2ccccc2)Oc2cccc(N3CCCC3)c2S1(=O)=O | nt | i | i | i | i | nt | nt
COc1ccc(N2C(=O)c3cccc4c(N(C)CCO)ccc(c34)C2=O)cc1 | nt | i | i | 29 | i | i | 24
O=S(=O)(c1cc2ccccc2s1)n1c(CN2CCOCC2)nc2ccccc21 | nt | i | i | i | i | nt | nt
CC(=O)Nc1c2c3c(cccc3n(C)c1=O)C(=O)c1ccccc1-2 | i | i | i | i | i | i | nt
CCCCCCCCN1C(=O)[C@H](CC(=O)NCc2ccccc2)C[C@@]2(C(=O)OCC)CCCC=C12 | nt | i | i | i | i | i | nt
C#CCOCCOCCOCCNc1nc(N2CCN(C(=O)[C@H](CO)n3cc([C@@H](N)C(C)C)nn3)CC2)nc(N2CCN(C(=O)[C@H](CCC(=O)O)n3cc([C@@H](N)CCCCN)nn3)CC2)n1 | nt | i | i | i | i | i | nt
C=CCOc1cccc(C(=O)N2CCCC(CCC(=O)NCc3ccccc3F)C2)c1 (stereo not drawn) | i | i | i | i | i | i | nt
COc1ccccc1Cc1c(-c2ccco2)nc2ccc(Cl)cn12 | nt | i | i | 28 | i | 27 | i
COC(=O)[C@]12C[C@H](CC(=O)NCCC(C)C)C(=O)N(Cc3cccc4ccccc34)C1=C[C@H](C(C)C)O[C@@H]2C1CC1 | nt | i | i | i | i | nt | nt
Cc1c(C(c2cc(O)ccc2O)c2c(C)n(C)n(-c3ccccc3)c2=O)c(=O)n(-c2ccccc2)n1C | nt | i | i | 33 | i | i | i
COC(=O)C1=C(C)N(Cc2ccc(C(F)(F)F)cc2)C(=NCc2ccccc2C(F)(F)F)NC1c1ccc(C(F)(F)F)cc1 (stereo not drawn) | nt | i | i | i | i | nt | nt
COC(=O)c1cc2c(c3c4ccccc4n(S(C)(=O)=O)c13)C(=O)N(Cc1ccccc1)C2 | nt | i | i | i | i | nt | nt
CCc1ccccc1N1CSC2=C(C#N)C(c3ccccc3F)CC(=O)N2C1 (stereo not drawn) | i | i | i | 53.6 | i | i | 42.5
COC(=O)c1cc(-c2ccc(C)o2)nc2ccccc12 | i | i | i | 42.1 | i | i | 23.8
CN(C)N=C1c2cc(S(=O)(=O)N3CCOCC3)ccc2-c2ccc(S(=O)(=O)N3CCOCC3)cc21 | i | i | i | i | i | i | nt
Clc1ccc2nc(-c3ccco3)c(Cc3ccsc3)n2c1 | nt | i | i | 47 | i | 49 | 23
O=C1CC(N2CCc3ccccc32)C(=O)N1c1ccccc1 (stereo not drawn) | i | i | i | i | i | i | nt
SMILES | RBBP9 inhibitor | UHRF1 MBD2 ctr | LEDGF integ inh | PRMT1 FP inh | MBD2 DNA inh | ABHD5 PLIN5 PPI | PRMT1 inh conf
Cc1cc(C)c2c(=O)n(CC(=O)Nc3cccc(Cl)c3C)sc2n1 | i | i | i | 97 | i | 48 | 92
NCCSSCCN | nt | i | i | 80 | i | i | 31
Cc1ccc(NS(=O)(=O)c2cc(NC(=O)c3ccc4c(c3)NC(=O)CS4)ccc2C)c(C)c1 | i | i | i | 34 | i | i | 23
CN1C(=O)CS(=O)c2ccc(C(=O)NC3CC3)cc21 (stereo not drawn) | i | i | i | 37 | i | i | i
Nc1[nH]c(C(=O)c2ccccc2)c(-c2ccccn2)c1C(=O)c1c[nH]c2ccc(Br)cc12 | nt | i | i | 27 | i | nt | i
Cc1cc(O)cc(=O)n1-c1cccc([N+](=O)[O-])c1 | nt | i | i | i | i | nt | nt
C=CCn1c(Sc2ncc([N+](=O)[O-])s2)n[nH]c1=O | i | i | i | 74.5 | i | i | 61.1
COc1cccc(NC(=O)/C=C/c2ccco2)c1 | i | i | i | i | i | i | nt
CN(CCc1ccccn1)C(=O)CCc1nnc(CCCc2ccccc2)o1 | i | i | i | i | i | i | nt
Cc1ccc2sc(N(CCCN(C)C)C(=O)c3nc4ccccc4s3)nc2c1C | i | i | i | i | i | i | nt
COc1ccc(-c2nnc(SCC(=O)N(C)C3CCS(=O)(=O)C3)n2CC(C)C)cc1 (stereo not drawn) | nt | i | i | i | i | i | nt
CN(Cc1ccccc1)S(=O)(=O)c1cccc(C(=O)OCC2CCCCC2)c1 | nt | i | i | i | i | nt | nt
COc1cc(OC)c(C2CC(=O)N3CN(c4ccccc4C)CSC3=C2C#N)cc1OC (stereo not drawn) | i | i | i | 29.3 | i | nt | 80.1
C/C(CC(=O)Nc1ccccn1)=N\NC(=O)c1ccccc1 | i | nt | nt | nt | nt | nt | nt
CC(=O)OCCn1c2nc(=O)[nH]c(=O)c-2nc2cc(C)c(C)cc21 | i | i | i | 159 | i | i | 150
CCOC(=O)[C@]12CCCCC/C=C\1N(Cc1ccc(OC)cc1)C(=O)[C@H]2CC(=O)NCc1ccc(OC)c(OC)c1 | nt | i | i | i | i | nt | nt
CCOC(=O)C1=C(c2ccccc2)OC(N)=C(C#N)C1c1ccc(Cl)s1 (stereo not drawn) | i | i | i | i | i | i | nt
COc1ccc(NC(=O)C2C3C=CC(O3)C2C(=O)O)cc1 (stereo not drawn) | nt | i | i | 36.0 | i | i | i
COc1ccccc1C(CNC(=O)c1cccc(S(=O)(=O)N2CCCc3ccccc32)c1)N(C)C (stereo not drawn) | nt | i | i | i | i | i | nt
COC(=O)[C@]12C[C@H](CC(=O)N3CCSCC3)C(=O)N(Cc3ccc4c(c3)OCO4)C1=C[C@H](COCc1ccccc1)O[C@@H]2C | nt | i | i | i | i | nt | nt
CCOC(=O)C1=NN(c2ccc(OC)cc2)C2C(=O)N(c3ccccc3OC)C(=O)C12 (stereo not drawn) | i | i | i | i | i | i | nt
